Activity calls are given as the source filed them. The rule behind the calls is not given here.
Columns and labels:
[1] = species: Rattus norvegicus; test: Modulation of [3H]NCS-382 binding to alpha4betadelta GABAA receptor in rat cortical membranes assessed as [3H]NCS-382 binding at 100 uM after 1 hr by TopCount scintillation counting method relative to control; format: cell membranes
Outline: (§1)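 Rat cortical membrane homogenate (50-70 µg protein per well) incubated with 16 nM [³H]NCS-382 and increasing analogue concentrations, 1 hr at 0-4 °C. Bound ligand collected by rapid filtration on GF/C filters and counted by scintillation. Single-point screen at 100 µM; cooperativity factor (α) and modulator Kb obtained by curve fitting. Triplicates, at least three independent experiments.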

[2] = species: Rattus norvegicus; test: Modulation of [3H]NCS-382 binding to alpha4betadelta GABAA receptor in rat cortical membranes after 1 hr by TopCount scintillation counting method; format: cell membranes; outline: as §1
[3] = molecular target: T1, Gamma-aminobutyric acid receptor subunit alpha-1/beta-2/delta (Homo sapiens) (UniProt P14867+P47870+O14764); test: Agonist activity at human alpha1beta2delta GABAA receptor expressed in Xenopus laevis oocytes assessed as increase in current amplitude at 1 mM at -60 mV holding potential by two-electrode voltage clamp electrophysiology method; format: cell-based
Outline: (§2)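 X. laevis oocytes injected with 0.9–1.8 ng cRNA for human α1, β2 and δ subunits (5:1:5) and stored at 18 °C in Barth's solution, pH 7.5. Two-electrode voltage clamp with 3 M KCl electrodes (~2–4 MΩ), perfused with recording solution at pH 7.4. Compound co-applied with 1 mM GABA. Initial and rebound currents expressed as fold increase over the 1 mM GABA response, mean ± S.E.M.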

[4] = molecular target: GABA-A receptor; alpha-1/beta-2/gamma-2 (Homo sapiens) (UniProt P14867+P47870+P18507); test: Modulation of human alpha1beta2gamma2S GABAA receptor expressed in Xenopus laevis oocytes assessed as increase in GABA-induced current at 1 mM at -60 mV holding potential by two-electrode voltage clamp electrophysiology method; format: cell-based
Outline: (§3)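 cRNA for human α1β2 (1:1) or α1β2γ2S (5:1:5) subunits injected into X. laevis oocytes (0.9–1.8 ng) and stored at 18 °C in Barth's solution, pH 7.5. Two-electrode voltage clamp in perfused recording solution at pH 7.4. Test compound at 1 mM applied with 1 mM GABA. Currents normalized and given as fold potentiation.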

[5] = molecular target: GABA-A receptor; GABA-A site (alpha1/beta2 interface) (Homo sapiens) (UniProt P14867+P47870); test: Modulation of human alpha1beta2 GABAA receptor expressed in Xenopus laevis oocytes assessed as increase in GABA-induced current at 1 mM at -60 mV holding potential by two-electrode voltage clamp electrophysiology method; format: cell-based; outline: as §3
[6] = molecular target: T1, Gamma-aminobutyric acid receptor subunit alpha-1/beta-2/delta (Homo sapiens); test: (§4) Modulation of human alpha1beta2delta GABAA receptor expressed in Xenopus laevis oocytes assessed as increase in GABA-induced current at 1 mM at -60 mV holding potential by two-electrode voltage clamp electrophysiology method relative to control; format: cell-based; outline: as §2
[7] = molecular target: T1, Gamma-aminobutyric acid receptor subunit alpha-1/beta-2/delta (Homo sapiens); test: as §4, with “current by measuring rebound current” for “current”, “potential measured after termination of compound application” for “potential”; format: cell-based; outline: as §2
[8] = molecular target: T1, Gamma-aminobutyric acid receptor subunit alpha-1/beta-2/delta (Homo sapiens); test: as §4, with “by measuring rebound current” for “at 1 mM”, “potential measured after termination of compound application” for “potential”; format: cell-based; outline: as §2

With CCOC(=O)C1=C(C)NC(=S)NC1c1cccc(OC)c1 (stereo not given) the “%max” value [1] was “inactive” and the Kb [2] was “inactive”.

With CCOC(=O)C1=C(C)NC(=S)NC1c1cn(-c2ccccc2)nn1 (stereo not given) the “%max” value [1] was “inactive” and the Kb [2] was “inactive”.

In the case of CCOC(=O)C1=C(C)NC(=O)NC1c1cccc(O)c1 (stereo not given), the “%max” value [1] is reported as “inactive”, the Kb [2] is reported as “inactive” and the Activity [3] is reported as “inactive”. For the same molecule, the Activity [4] was “inactive”, the Activity [5] was “inactive” and the fold change (FC) [6] was 6.2.

In the case of CCOC(=O)C1=C(C)NC(=S)N[C@H]1c1cccc(O)c1, the %max [1] is reported as 208% and the pKb [2] is reported as 3.95.

For CCOC(=O)C1=C(C)NC(=S)NC1c1ccccc1 (stereo not given), the “%max” value [1] was “inactive” and the Kb [2] was “inactive”.

With CCOC(=O)C1=C(C)N(Cc2ccccc2)C(=S)NC1c1cccc(O)c1 (stereo not given) the “%max” value [1] was “inactive” and the Kb [2] was “inactive”.

COC(=O)C1=C(C)NC(=S)NC1c1cccc(O)c1 (stereo not given) was tested, and the %max [1] was 194%, the pKb [2] was 3.46 and the Activity [3] was “inactive”. The Activity [4] was “inactive”, the Activity [7] was “Active” and the Activity [5] was “inactive”. For the same molecule, the fold change (FC) [6] was 1.3.

With CC1=C(C(=O)O)C(c2cccc(O)c2)NC(=S)N1 (stereo not given) the “%max” value [1] was “inactive” and the Kb [2] was “inactive”.

For CCOC(=O)C1=C(C)NC(=S)NC1c1ccc(O)cc1 (stereo not given), the “%max” value [1] was “inactive” and the Kb [2] was “inactive”.

With CCOC(=O)C1=C(C)NC(=S)NC1c1ccc(C)cc1 (stereo not given) the “%max” value [1] was “inactive” and the Kb [2] was “inactive”.

For CCOC(=O)C1=C(C)NC(=S)N[C@@H]1c1cccc(O)c1, the %max [1] was 171% and the pKb [2] was 3.48.

CCOC(=O)C1=C(C)NC(=S)NC1c1ccnn1C (stereo not given) was tested, and the “%max” value [1] was “inactive” and the Kb [2] was “inactive”.

CCOC(=O)C1=C(C)NC(=S)NC1c1cccc(C)c1 (stereo not given) was tested, and the “%max” value [1] was “inactive” and the Kb [2] was “inactive”.

Work on CCCC1=C(C(=O)OCC)C(c2cccc(O)c2)NC(=S)N1 (stereo not given) yielded a %max [1] of 198%.

With CCCCN1C(=S)NC(c2cccc(O)c2)C(C(=O)OCC)=C1C (stereo not given) the “%max” value [1] was “inactive” and the Kb [2] was “inactive”.

For CCOC(=O)C1=C(C(C)C)NC(=S)NC1c1cccc(O)c1 (stereo not given), the %max [1] was 130%.

In the case of CC1=C(C(=O)OCc2ccccc2)C(c2cccc(O)c2)NC(=S)N1 (stereo not given), the “%max” value [1] is reported as “inactive” and the Kb [2] is reported as “inactive”.

With CCN(CC)C(=O)C1=C(C)NC(=S)NC1c1cccc(O)c1 (stereo not given) the “%max” value [1] was “inactive” and the Kb [2] was “inactive”.

CCOC(=O)C1=C(CC)NC(=S)NC1c1cccc(O)c1 (stereo not given) was tested, and the %max [1] was 245%, the pKb [2] was 3.98 and the Activity [3] was “inactive”. The Activity [4] was “inactive”, the Activity [7] was “Active” and the Activity [5] was “inactive”. For the same molecule, the fold change (FC) [6] was 1.4.

CCC(=O)C1=C(CC)NC(=S)NC1c1cccc(O)c1 (stereo not given) was tested, and the %max [1] was 130%.

For CCOC(=O)C1=C2CCCN2C(=S)NC1c1cccc(O)c1 (stereo not given), the “%max” value [1] was “inactive” and the Kb [2] was “inactive”.

For CCOC(=O)C1=C(C)N(c2ccccc2)C(=S)NC1c1cccc(O)c1 (stereo not given), the “%max” value [1] was “inactive” and the Kb [2] was “inactive”.

CCOC(=O)C1=C(C)NC(=S)NC1c1ccc(O)c(O)c1 (stereo not given) was tested, and the %max [1] was 246%, the pKb [2] was 3.68 and the Activity [3] was “inactive”. The Activity [4] was “inactive”, the Activity [7] was “Active” and the Activity [5] was “inactive”. For the same molecule, the fold change (FC) [6] was 2.7.

CCOC(=O)C1=C(C)NC(=S)NC1c1cccc(F)c1 (stereo not given) was tested, and the “%max” value [1] was “inactive” and the Kb [2] was “inactive”.

In the case of CCOC(=O)C1=C(C)N=C(S)NC1C (stereo not given), the “%max” value [1] is reported as “inactive” and the Kb [2] is reported as “inactive”.

With CCOC(=O)C1=C(C)N(C)C(=S)N(C)C1c1cccc(O)c1 (stereo not given) the “%max” value [1] was “inactive” and the Kb [2] was “inactive”.

In the case of CCOC(=O)C1=C(C)N=C(S)NC1c1cccc([N+](=O)[O-])c1 (stereo not given), the “%max” value [1] is reported as “inactive” and the Kb [2] is reported as “inactive”.

For CCOC(=O)C1=C(C(C)(C)C)NC(=S)NC1c1cccc(O)c1 (stereo not given), the %max [1] was 130%.

For CCOC(=O)C1=C(C)N(CC)C(=S)NC1c1cccc(O)c1 (stereo not given), the %max [1] was 130%.

In the case of CCOC(=O)C1=C(C)NC(=S)NC1c1cccc(Cl)c1 (stereo not given), the “%max” value [1] is reported as “inactive” and the Kb [2] is reported as “inactive”.

For COC(=O)C1=C(C)NC(=O)NC1c1ccccc1 (stereo not given), the Kb [2] was “inactive”, the Activity [3] was “inactive” and the Activity [4] was “inactive”. The Activity [5] was “inactive” and the fold change (FC) [6] was 5.9.

With COC(=O)C1=C(C)N(C)C(=S)NC1c1cccc(O)c1 (stereo not given) the “%max” value [1] was “inactive” and the Kb [2] was “inactive”.

For CCOC(=O)C1=C(C)NC(=S)NC1c1cccnc1 (stereo not given), the “%max” value [1] was “inactive” and the Kb [2] was “inactive”.

In the case of CCOC(=O)C1=C(c2ccccc2)NC(=S)NC1c1cccc(O)c1 (stereo not given), the “%max” value [1] is reported as “inactive” and the Kb [2] is reported as “inactive”.

In the case of CCOC(=O)C1=C(C)NC(=S)NC1c1cccc(O)c1 (stereo not given), the %max [1] is reported as 185%, the pKb [2] is reported as 3.96 and the Activity [3] is reported as “inactive”. For the same molecule, the Activity [4] was “inactive”, the Activity [8] was “Dose-dependent effect” and the Activity [5] was “inactive”. For the same molecule, the fold change (FC) [6] was 2.9.

CCOC(=O)C1=C(C)NC(=O)NC1c1ccccc1 (stereo not given) was tested, and the “%max” value [1] was “inactive” and the Kb [2] was “inactive”.

Molecule CC(=O)C1=C(C)NC(=S)NC1c1cccc(O)c1 (stereo not given) has a %max [1] of 130%.

Work on CCOC(=O)C1=C(C)N(C)C(=S)NC1c1cccc(O)c1 (stereo not given) yielded a %max [1] of 177%, a Kb [2] of 87 µM and a pKb [2] of 4.06. For the same molecule, the Activity [3] was “inactive”, the Activity [4] was “inactive” and the Activity [7] was “Active”. For the same molecule, the Activity [5] was “inactive” and the fold change (FC) [6] was 3.1.

With CCOC(=O)C1=C(C)NC(=S)NC1c1cc(O)cc(O)c1 (stereo not given) the %max [1] was 247% and the pKb [2] was 3.83.

Reference: ChEMBL document CHEMBL4190247, “Monastrol, a 3,4-dihydropyrimidin-2(1H)-thione, as structural scaffold for the development of modulators for GHB high-affinity binding sites and α1β2δ GABAA receptors” (Eur J Med Chem, 2017)
